Source: ChEMBL document CHEMBL1944580, “Synthesis of novel sulfonamide-1,2,4-triazoles, 1,3,4-thiadiazoles and 1,3,4-oxadiazoles, as potential antibacterial and antifungal agents. Biological evaluation and conformational analysis studies” (2012)
In brackets after ≈: the same amount, converted by molar mass.

How the values were obtained:
Pseudomonas aeruginosa [1] = assay: Antibacterial activity against Pseudomonas aeruginosa ATCC 27853 treated for 24 hrs followed by sub-cultivated for 72 hrs by micro dilution method; assay type: functional
How it was run: (§1)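 2 µl from each well was serially subcultured into 100 µl fresh broth per well and incubated a further 72 h. MBC is the lowest concentration with no visible growth, taken as 99.5% killing of the original inoculum. Streptomycin and ampicillin were the positive controls.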

Penicillium ochrochloron [2] = assay: Antifungal activity against Penicillium ochrochloron ATCC 9112 after 72 hrs by serial dilution method; assay type: functional; conditions: ATCC 9112, 72 h
How it was run: (§2)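 Modified microdilution MIC. Spores were washed from malt agar cultures with sterile 0.85% saline containing 0.1% Tween 80 and adjusted to about 1.0 × 10^5 per 100 µl well in malt broth. Compounds were dissolved in DMSO (1 mg/ml). Plates incubated 72 h at 28 °C. MIC is the lowest concentration with no visible growth under a binocular microscope. Bifonazole and ketoconazole were the references.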

Aspergillus fumigatus [3] = assay: Antifungal activity against Aspergillus fumigatus human isolate treated for 72 hrs followed by sub-cultivated for 5 days by serial dilution method; assay type: functional
How it was run: (§3)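 MFC obtained after the 72 h, 28 °C malt-broth microdilution (spore inoculum about 1.0 × 10^5 per well, compounds from 1 mg/ml DMSO). 2 µl was serially subcultured into 100 µl broth per well and incubated a further 5 days at 28 °C. MFC is the lowest concentration with no visible growth, taken as 99.5% killing of the original inoculum.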

Talaromyces funiculosus [4] = assay: Antifungal activity against Penicillium funiculosum ATCC 36839 treated for 72 hrs followed by sub-cultivated for 5 days by serial dilution method; assay type: functional; how it was run: as §3
Aspergillus flavus [5] = assay: Antifungal activity against Aspergillus flavus ATCC 9643 treated for 72 hrs followed by sub-cultivated for 5 days by serial dilution method; assay type: functional; how it was run: as §3
Aspergillus flavus [6] = assay: Antifungal activity against Aspergillus flavus ATCC 9643 after 72 hrs by serial dilution method; assay type: functional; conditions: ATCC 9643, 72 h; how it was run: as §2
Micrococcus flavus [7] = assay: Antibacterial activity against Micrococcus flavus ATCC 10240 treated for 24 hrs followed by sub-cultivated for 72 hrs by micro dilution method; assay type: functional; how it was run: as §1
Penicillium ochrochloron [8] = assay: Antifungal activity against Penicillium ochrochloron ATCC 9112 treated for 72 hrs followed by sub-cultivated for 5 days by serial dilution method; assay type: functional; how it was run: as §3
Escherichia coli [9] = assay: Antibacterial activity against Escherichia coli ATCC 35210 after 24 hrs by micro dilution method; assay type: functional; conditions: ATCC 35210, 24 h
How it was run: (§4)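 Microdilution MIC in 96-well plates. Bacterial suspensions adjusted in sterile saline to 1.0 × 10^5 CFU/ml, giving 1.0 × 10^4 cfu per well in LB broth. Compounds tested at up to 1 mg/ml. Plates incubated 24 h. MIC taken as the lowest concentration with no visible growth under a binocular microscope. OD at 655 nm was also read against a blank and the positive control. Streptomycin and ampicillin were the positive controls.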

Listeria monocytogenes [10] = assay: Antibacterial activity against Listeria monocytogenes NCTC 7973 treated for 24 hrs followed by sub-cultivated for 72 hrs by micro dilution method; assay type: functional; how it was run: as §1
Salmonella typhimurium [11] = assay: Antibacterial activity against Salmonella Typhimurium ATCC 13311 treated for 24 hrs followed by sub-cultivated for 72 hrs by micro dilution method; assay type: functional, Salmonella enterica subsp. enterica serovar Typhimurium; conditions: Salmonella enterica; how it was run: as §1
Aspergillus fumigatus [12] = assay: Antifungal activity against Aspergillus fumigatus human isolate after 72 hrs by serial dilution method; assay type: functional; how it was run: as §2
Aspergillus versicolor [13] = assay: Antifungal activity against Aspergillus versicolor ATCC 11730 after 72 hrs by serial dilution method; assay type: functional; conditions: ATCC 11730, 72 h; how it was run: as §2
Aspergillus niger [14] = assay: Antifungal activity against Aspergillus niger ATCC 6275 treated for 72 hrs followed by sub-cultivated for 5 days by serial dilution method; assay type: functional; how it was run: as §3
Enterobacter cloacae [15] = assay: Antibacterial activity against Enterobacter cloacae human isolate treated for 24 hrs followed by sub-cultivated for 72 hrs by micro dilution method; assay type: functional; how it was run: as §1
Aspergillus niger [16] = assay: Antifungal activity against Aspergillus niger ATCC 6275 after 72 hrs by serial dilution method; assay type: functional; conditions: ATCC 6275, 72 h; how it was run: as §2
Escherichia coli [17] = assay: Antibacterial activity against Escherichia coli ATCC 35210 treated for 24 hrs followed by sub-cultivated for 72 hrs by micro dilution method; assay type: functional; how it was run: as §1
Bacillus cereus [18] = assay: Antibacterial activity against Bacillus cereus clinical isolate after 24 hrs by micro dilution method; assay type: functional; how it was run: as §4
Listeria monocytogenes [19] = assay: Antibacterial activity against Listeria monocytogenes NCTC 7973 after 24 hrs by micro dilution method; assay type: functional; conditions: NCTC 7973, 24 h; how it was run: as §4
Trichoderma viride [20] = assay: Antifungal activity against Trichoderma viride IAM 5061 after 72 hrs by serial dilution method; assay type: functional; conditions: IAM 5061, 72 h; how it was run: as §2
Bacillus cereus [21] = assay: Antibacterial activity against Bacillus cereus clinical isolate treated for 24 hrs followed by sub-cultivated for 72 hrs by micro dilution method; assay type: functional; how it was run: as §1
Micrococcus flavus [22] = assay: Antibacterial activity against Micrococcus flavus ATCC 10240 after 24 hrs by micro dilution method; assay type: functional; conditions: ATCC 10240, 24 h; how it was run: as §4
Enterobacter cloacae [23] = assay: Antibacterial activity against Enterobacter cloacae human isolate after 24 hrs by micro dilution method; assay type: functional; how it was run: as §4
Pseudomonas aeruginosa [24] = assay: Antibacterial activity against Pseudomonas aeruginosa ATCC 27853 after 24 hrs by micro dilution method; assay type: functional; conditions: ATCC 27853, 24 h; how it was run: as §4
Fulvia fulva [25] = assay: Antifungal activity against Fulvia fulva treated for 72 hrs followed by sub-cultivated for 5 days by serial dilution method; assay type: functional; how it was run: as §3
Aspergillus versicolor [26] = assay: Antifungal activity against Aspergillus versicolor ATCC 11730 treated for 72 hrs followed by sub-cultivated for 5 days by serial dilution method; assay type: functional; how it was run: as §3
Staphylococcus aureus [27] = assay: Antibacterial activity against Staphylococcus aureus ATCC 6538 after 24 hrs by micro dilution method; assay type: functional; conditions: ATCC 6538, 24 h; how it was run: as §4
Fulvia fulva [28] = assay: Antifungal activity against Fulvia fulva after 72 hrs by serial dilution method; assay type: functional; how it was run: as §2
Staphylococcus aureus [29] = assay: Antibacterial activity against Staphylococcus aureus ATCC 6538 treated for 24 hrs followed by sub-cultivated for 72 hrs by micro dilution method; assay type: functional; how it was run: as §1
Trichoderma viride [30] = assay: Antifungal activity against Trichoderma viride IAM 5061 treated for 72 hrs followed by sub-cultivated for 5 days by serial dilution method; assay type: functional; how it was run: as §3
Talaromyces funiculosus [31] = assay: Antifungal activity against Penicillium funiculosum ATCC 36839 after 72 hrs by serial dilution method; assay type: functional; conditions: ATCC 36839, 72 h; how it was run: as §2
Salmonella typhimurium [32] = assay: Antibacterial activity against Salmonella Typhimurium ATCC 13311 after 24 hrs by micro dilution method; assay type: functional, Salmonella enterica subsp. enterica serovar Typhimurium; conditions: Salmonella enterica, ATCC 13311, 24 h; how it was run: as §4

SMILES | MBC (Pseudomonas aeruginosa [1]) | MIC (Penicillium ochrochloron [2]) | MFC (Aspergillus fumigatus [3]) | MFC (Talaromyces funiculosus [4]) | MFC (Aspergillus flavus [5]) | MIC (Aspergillus flavus [6]) | MBC (Micrococcus flavus [7]) | MFC (Penicillium ochrochloron [8]) | MIC (Escherichia coli [9]) | MBC (Listeria monocytogenes [10]) | MBC (Salmonella typhimurium [11]) | MIC (Aspergillus fumigatus [12]) | MIC (Aspergillus versicolor [13]) | MFC (Aspergillus niger [14]) | MBC (Enterobacter cloacae [15]) | MIC (Aspergillus niger [16]) | MBC (Escherichia coli [17]) | MIC (Bacillus cereus [18]) | MIC (Listeria monocytogenes [19]) | MIC (Trichoderma viride [20]) | also measured
CNc1nnc(Cc2cc(OC)c(OC)cc2S(=O)(=O)N(C)C)s1 | 270 µM (≈ 101 µg/mL) | 140 µM (≈ 52.1 µg/mL) | 270 µM (≈ 101 µg/mL) | 270 µM (≈ 101 µg/mL) | 270 µM (≈ 101 µg/mL) | 140 µM (≈ 52.1 µg/mL) | 540 µM (≈ 201 µg/mL) | 270 µM (≈ 101 µg/mL) | 270 µM (≈ 101 µg/mL) | 540 µM (≈ 201 µg/mL) | 270 µM (≈ 101 µg/mL) | 140 µM (≈ 52.1 µg/mL) | 270 µM (≈ 101 µg/mL) | 140 µM (≈ 52.1 µg/mL) | 270 µM (≈ 101 µg/mL) | 70 µM (≈ 26.1 µg/mL) | 270 µM (≈ 101 µg/mL) | 270 µM (≈ 101 µg/mL) | 270 µM (≈ 101 µg/mL) | 70 µM (≈ 26.1 µg/mL) | MBC (Bacillus cereus [21]): 270 µM (≈ 101 µg/mL); MIC (Micrococcus flavus [22]): 270 µM (≈ 101 µg/mL); MIC (Enterobacter cloacae [23]): 270 µM (≈ 101 µg/mL); MIC (Pseudomonas aeruginosa [24]): 270 µM (≈ 101 µg/mL); MFC (Fulvia fulva [25]): 70 µM (≈ 26.1 µg/mL); MFC (Aspergillus versicolor [26]): 540 µM (≈ 201 µg/mL); MIC (Staphylococcus aureus [27]): 270 µM (≈ 101 µg/mL); MIC (Fulvia fulva [28]): 70 µM (≈ 26.1 µg/mL); MBC (Staphylococcus aureus [29]): 540 µM (≈ 201 µg/mL); MFC (Trichoderma viride [30]): 130 µM (≈ 48.4 µg/mL); MIC (Talaromyces funiculosus [31]): 140 µM (≈ 52.1 µg/mL); MIC (Salmonella typhimurium [32]): 270 µM (≈ 101 µg/mL)
CCNc1nnc(Cc2cc(OC)c(OC)cc2S(=O)(=O)N(C)C)s1 | 260 µM (≈ 100 µg/mL) | 130 µM (≈ 50.2 µg/mL) | 260 µM (≈ 100 µg/mL) | 260 µM (≈ 100 µg/mL) | 260 µM (≈ 100 µg/mL) | 130 µM (≈ 50.2 µg/mL) | 520 µM (≈ 201 µg/mL) | 260 µM (≈ 100 µg/mL) | 260 µM (≈ 100 µg/mL) | 520 µM (≈ 201 µg/mL) | 260 µM (≈ 100 µg/mL) | 130 µM (≈ 50.2 µg/mL) | 260 µM (≈ 100 µg/mL) | 260 µM (≈ 100 µg/mL) | 520 µM (≈ 201 µg/mL) | 130 µM (≈ 50.2 µg/mL) | 260 µM (≈ 100 µg/mL) | 260 µM (≈ 100 µg/mL) | 520 µM (≈ 201 µg/mL) | 70 µM (≈ 27.1 µg/mL) | MBC (Bacillus cereus [21]): 260 µM (≈ 100 µg/mL); MIC (Micrococcus flavus [22]): 260 µM (≈ 100 µg/mL); MIC (Enterobacter cloacae [23]): 520 µM (≈ 201 µg/mL); MIC (Pseudomonas aeruginosa [24]): 260 µM (≈ 100 µg/mL); MFC (Fulvia fulva [25]): 70 µM (≈ 27.1 µg/mL); MFC (Aspergillus versicolor [26]): 520 µM (≈ 201 µg/mL); MIC (Staphylococcus aureus [27]): 520 µM (≈ 201 µg/mL); MIC (Fulvia fulva [28]): 70 µM (≈ 27.1 µg/mL); MBC (Staphylococcus aureus [29]): 520 µM (≈ 201 µg/mL); MFC (Trichoderma viride [30]): 130 µM (≈ 50.2 µg/mL); MIC (Talaromyces funiculosus [31]): 130 µM (≈ 50.2 µg/mL); MIC (Salmonella typhimurium [32]): 260 µM (≈ 100 µg/mL)
